In ChEMBL document CHEMBL4043201, “Conjugates of 18β-glycyrrhetinic acid derivatives with 3-(1H-benzo[d]imidazol-2-yl)propanoic acid as Pin1 inhibitors displaying anti-prostate cancer ability” (Bioorg Med Chem, 2017) one finds GI50, inhibition and IC50 data, which are given here for 20 compounds.

Broadly, the GI50 is the concentration that inhibits growth by half. A word on the inhibition: it is how much of the control response was suppressed. One may read the IC50 as the midpoint of a concentration-inhibition curve.

One assay relates to PC-3. Briefly: Antiproliferative activity against human PC3 cells assessed as inhibition of cell growth incubated for 96 hrs by MTT assay. The format is functional. Particulars: PC-3, 96 h. In a few lines:
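PC-3 cells grown in RPMI1640 with 10% heat-inactivated FBS, seeded at 2×10^4 cells/well and kept 24 h at 37 °C in 5% CO2. Compounds were then added at various concentrations for 96 h. MTT (2 mg/mL) was added for a further 4 h, cells dissolved in DMSO, and A570 read. Growth was treated/untreated cell number, with GI50 calculated from inhibition ratios. Mean of three independent runs.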
Background: Tetrazolium assays rely on reduction of a dye to a coloured formazan, in cell work by metabolically active cells.

The target of assay [1] is T1, Peptidyl-prolyl cis-trans isomerase NIMA-interacting 1 (Homo sapiens, UniProt Q13526). Description: Inhibition of Pin1 (unknown origin) assessed as reduction in peptidyl-prolyl isomerase activity at 10 uM incubated for 30 mins using Suc-Ala-Glu-cis-Pro-Phe-4-nitroanilide substrate by protease coupled assay. In a few lines: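 Commercial Pin1 in 35 mM HEPES pH 7.8 was pre-equilibrated with compound (DMSO solutions) for 30 min at 10 °C. Ice-cold chymotrypsin (stock 60 mg/mL in 0.001 M HCl) was added, then Suc-Ala-Glu-cis-Pro-Phe-4-nitroanilide in 0.47 mol/L LiCl/trifluoroethanol was added to start the reaction. Absorbance at 390 nm was monitored for 90 s at 10 °C.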

Assay [2] addresses T1, Peptidyl-prolyl cis-trans isomerase NIMA-interacting 1. Briefly: Inhibition of Pin1 (unknown origin) assessed as reduction in peptidyl-prolyl isomerase activity incubated for 30 mins using Suc-Ala-Glu-cis-Pro-Phe-4-nitroanilide substrate by protease coupled assay.
The test system of another assay is LNCaP. Briefly: Antiproliferative activity against human LNCAP cells assessed as inhibition of cell growth incubated for 96 hrs by MTT assay. The format is functional. In a few lines: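 MTT growth assay. Cells seeded at 2×10^4 per well and held 24 h at 37 °C under 5% CO2 before compound was added at a range of concentrations. Exposure lasted 96 h, then 2 mg/mL MTT was added for 4 h. Cells were dissolved in DMSO and absorbance read at 570 nm. Growth was taken as treated/untreated cell number. GI50 was derived from the inhibition ratios. Three independent experiments, mean reported.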

The target of assay [3] is T1, Peptidyl-prolyl cis-trans isomerase NIMA-interacting 1. Briefly: Inhibition of Pin1 in human PC3 cells assessed as reduction in Cyclin D1 protein level at 10 to 30 uM incubated for 24 hrs by Western blot method. The format is cell-based. In a few lines:
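PC-3 cells were treated 24 h with compound at 10, 20 or 30 μM, with DMSO as control. Cells were lysed in RIPA buffer with protease inhibitors, and 40 μg protein was run on 10% SDS-PAGE and blotted to nitrocellulose. Ponceau S was used as a loading check. Membranes were blocked in 5% milk and probed overnight at 4 °C with anti-cyclin D1 and β-actin, with secondary antibody 1 h at 37 °C. ECL detection.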
In general terms: Immunoblotting shows a protein as a band on a membrane.

T1 sequence (Q13526 whole entry): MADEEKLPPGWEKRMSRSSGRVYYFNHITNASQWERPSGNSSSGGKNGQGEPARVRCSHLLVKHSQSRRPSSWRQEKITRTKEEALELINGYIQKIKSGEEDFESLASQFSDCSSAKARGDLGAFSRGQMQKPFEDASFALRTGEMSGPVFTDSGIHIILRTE

As for `O=C1C=CC(=O)c2c(O)cccc21` [JUGLONE], the GI50 in the assay on PC-3 was 4.77 µM. Further, the inhibition in assay [1] was found to be 44%. In assay [2], the IC50 was determined as 10.8 µM.

In the case of `CC1(C)C(=O)CC[C@]2(C)[C@H]3C(=O)C=C4[C@@H]5C[C@@](C)(C(=O)NCCn6c(CCC(=O)O)nc7ccccc76)CC[C@]5(C)CC[C@@]4(C)[C@]3(C)CC[C@@H]12`, the GI50 in the assay on PC-3 and with LNCaP was more than 50 µM each time. Besides, the inhibition in assay [1] was 38%. Besides, in assay [2], the IC50 is more than 10 µM.

Take `CC1(C)C(=O)CC[C@]2(C)[C@H]3C(=O)C=C4[C@@H]5C[C@@](C)(C(=O)OCCn6c(CCC(=O)O)nc7ccccc76)CC[C@]5(C)CC[C@@]4(C)[C@]3(C)CC[C@@H]12`: the GI50 in the assay with PC-3 turned out to be 39.9 µM; in the assay with LNCaP, 48.9 µM. Further, the inhibition in assay [1] came out at 63%.

For the compound `CC1(C)C(=O)CC[C@]2(C)[C@H]3CC=C4[C@@H]5C[C@@](C)(C(=O)OCCCn6c(CCC(=O)O)nc7ccccc76)CC[C@]5(C)CC[C@@]4(C)[C@]3(C)CC[C@@H]12`, the figures for the GI50 with PC-3 and in the assay on LNCaP were 13 µM and 19.7 µM, respectively. In addition, the inhibition in assay [1] came to 98%. The IC50 in assay [2] was 3.8 µM.

For the compound `CC1(C)[C@@H](O)CC[C@]2(C)[C@H]3C(=O)C=C4[C@@H]5C[C@@](C)(C(=O)OCCn6c(CCC(=O)O)nc7ccccc76)CC[C@]5(C)CC[C@@]4(C)[C@]3(C)CC[C@@H]12`, the GI50 with PC-3 and in the assay on LNCaP was more than 50 µM throughout. Besides, the inhibition in assay [1] is 60%.

Turning to `CC1(C)[C@@H](O)CC[C@]2(C)[C@H]3C(=O)C=C4[C@@H]5C[C@@](C)(C(=O)OCCCn6c(CCC(=O)O)nc7ccccc76)CC[C@]5(C)CC[C@@]4(C)[C@]3(C)CC[C@@H]12`, the concentration for 50% growth inhibition (GI50) in the assay with PC-3 and in the assay with LNCaP was more than 50 µM throughout. In addition, the inhibition in assay [1] worked out at 40%. Further, the IC50 in assay [2] is more than 10 µM.

Take `CC(=O)O[C@H]1CC[C@]2(C)[C@H]3CC=C4[C@@H]5C[C@@](C)(C(=O)OCCn6c(CCC(=O)O)nc7ccccc76)CC[C@]5(C)CC[C@@]4(C)[C@]3(C)CC[C@H]2C1(C)C`: the values for the GI50 with PC-3 and in the assay with LNCaP were 10.9 µM and 13.3 µM, respectively. Further, the inhibition in assay [1] came out at 94%. Besides, the IC50 in assay [2] came out at 4.79 µM.

For the compound `CC(=O)O[C@H]1CC[C@]2(C)[C@H]3C(=O)C=C4[C@@H]5C[C@@](C)(C(=O)OCCn6c(CCC(=O)O)nc7ccccc76)CC[C@]5(C)CC[C@@]4(C)[C@]3(C)CC[C@H]2C1(C)C`, the GI50 with PC-3 is 27.4 µM; with LNCaP it was 24.4 µM. Further, in assay [1], the inhibition amounted to 100%. Moreover, in assay [2], the IC50 was 1.06 µM.

As to `CC1(C)C(=O)CC[C@]2(C)[C@H]3C(=O)C=C4[C@@H]5C[C@@](C)(C(=O)NCCCn6c(CCC(=O)O)nc7ccccc76)CC[C@]5(C)CC[C@@]4(C)[C@]3(C)CC[C@@H]12`, the GI50 in the assay on PC-3 and in the assay on LNCaP was more than 50 µM in each case. Besides, the inhibition in assay [1] turned out to be 28%. Besides, the IC50 in assay [2] is more than 10 µM.

As to `CC(=O)O[C@H]1CC[C@]2(C)[C@H]3C(=O)C=C4[C@@H]5C[C@@](C)(C(=O)OCCCn6c(CCC(=O)O)nc7ccccc76)CC[C@]5(C)CC[C@@]4(C)[C@]3(C)CC[C@H]2C1(C)C`, the GI50 in the assay with PC-3 was 11.8 µM; in the assay on LNCaP it was 15.5 µM. Besides, the inhibition in assay [1] turned out to be 100%. The IC50 in assay [2] came to 1.33 µM.

With `O=C(O)CCc1nc2ccccc2[nH]1` [PROCODAZOLE], the GI50 with PC-3 and with LNCaP was more than 50 µM throughout. For the same compound, the inhibition in assay [1] is 23%.

As for `CC1(C)C(=O)CC[C@]2(C)[C@H]3CC=C4[C@@H]5C[C@@](C)(C(=O)OCCn6c(CCC(=O)O)nc7ccccc76)CC[C@]5(C)CC[C@@]4(C)[C@]3(C)CC[C@@H]12`, the concentration for 50% growth inhibition (GI50) is 18.4 µM in the assay with PC-3 and 25.8 µM in the assay with LNCaP. The inhibition in assay [1] was 69%.

For the compound `CC1(C)[C@@H](O)CC[C@]2(C)[C@H]3CC=C4[C@@H]5C[C@@](C)(C(=O)OCCCn6c(CCC(=O)O)nc7ccccc76)CC[C@]5(C)CC[C@@]4(C)[C@]3(C)CC[C@@H]12`, the figures for the GI50 in the assay on PC-3 and in the assay on LNCaP were 25.6 µM and 42.7 µM, respectively. In addition, the inhibition in assay [1] worked out at 100%. For the same compound, the IC50 in assay [2] was found to be 2.82 µM.

In the case of `CC(=O)O[C@H]1CC[C@]2(C)[C@H]3C(=O)C=C4[C@@H]5C[C@@](C)(C(=O)NCCn6c(CCC(=O)O)nc7ccccc76)CC[C@]5(C)CC[C@@]4(C)[C@]3(C)CC[C@H]2C1(C)C`, the GI50 with PC-3 and in the assay with LNCaP was more than 50 µM in each case. The inhibition in assay [1] is 27%. In addition, in assay [2], the IC50 was more than 10 µM.

For the compound `CC1(C)[C@@H](O)CC[C@]2(C)[C@H]3CC=C4[C@@H]5C[C@@](C)(C(=O)OCCn6c(CCC(=O)O)nc7ccccc76)CC[C@]5(C)CC[C@@]4(C)[C@]3(C)CC[C@@H]12`, the GI50 in the assay with PC-3 and in the assay on LNCaP was more than 50 µM each time. Besides, the inhibition in assay [1] came out at 54%.

With `CC1(C)C(=O)CC[C@]2(C)[C@H]3C(=O)C=C4[C@@H]5C[C@@](C)(C(=O)OCCCn6c(CCC(=O)O)nc7ccccc76)CC[C@]5(C)CC[C@@]4(C)[C@]3(C)CC[C@@H]12`, the GI50 was determined as 35.6 µM in the assay with PC-3 and 29.3 µM in the assay on LNCaP. The inhibition in assay [1] turned out to be 77%.

In the case of `CC1(C)[C@@H](O)CC[C@]2(C)[C@H]3C(=O)C=C4[C@@H]5C[C@@](C)(C(=O)O)CC[C@]5(C)CC[C@@]4(C)[C@]3(C)CC[C@@H]12` [ENOXOLONE], in the assay on PC-3, the GI50 stood at 95.7 µM. The inhibition in assay [1] was found to be 34%. In addition, in assay [2], the IC50 was more than 10 µM.

Consider `COC(=O)[C@@]1(C)CC[C@]2(C)CC[C@]3(C)C(=CC(=O)[C@@H]4[C@@]5(C)CC[C@H](OC(=O)Cn6c(CCC(=O)O)nc7ccccc76)C(C)(C)[C@@H]5CC[C@]43C)[C@@H]2C1`, for which the figures for the GI50 in the assay with PC-3 and in the assay with LNCaP were 7.8 µM and 13.2 µM, respectively. Further, the inhibition is 100% in assay [1] and “Dose-dependent effect” in assay [3]. For the same compound, in assay [2], the IC50 worked out at 1.07 µM.

As to `CC(=O)O[C@H]1CC[C@]2(C)[C@H]3C(=O)C=C4[C@@H]5C[C@@](C)(C(=O)NCCCn6c(CCC(=O)O)nc7ccccc76)CC[C@]5(C)CC[C@@]4(C)[C@]3(C)CC[C@H]2C1(C)C`, the GI50 in the assay on PC-3 and with LNCaP was more than 50 µM each time. Further, in assay [1], the inhibition was 50%.

Take `COC(=O)[C@@]1(C)CC[C@]2(C)CC[C@]3(C)C(=CC(=O)[C@@H]4[C@@]5(C)CC[C@H](OC(=O)CCn6c(CCC(=O)O)nc7ccccc76)C(C)(C)[C@@H]5CC[C@]43C)[C@@H]2C1`: the GI50 in the assay with PC-3 came out at 16.1 µM; with LNCaP, 26.6 µM. Besides, the inhibition in assay [1] was determined as 88%.
